Measured values published in ChEMBL document CHEMBL1641375, “Antitumor agents 279. Structure-activity relationship and in vivo studies of novel 2-(furan-2-yl)naphthalen-1-ol (FNO) analogs as potent and selective anti-breast cancer agents” (2011).
In brackets after ≈: the same amount, converted by molar mass.

Tests used:
[1] = system: KB; test: Cytotoxicity against human KB cells after 72 hrs by MTT assay; type: functional; details: read-out: ED50 (the source's name)
Outline: (§1)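 Focused human tumour panel: A549 (non-small cell lung), DU145 (prostate), KB (nasopharyngeal), KB-VIN (MDR KB subline selected with vincristine), MDA-MB-231 (ER-negative basal-like breast), SK-BR-3 (ER-negative, HER2-overexpressing luminal-like breast), ZR-75-1 (ER-positive, HER2-overexpressing luminal-like breast). Run by previously published methods.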

[2] = Cytotoxicity against human KBVIN cells after 72 hrs by MTT assay; type: functional; details: read-out: ED50 (the source's name); outline: as §1
[3] = system: A549; test: Cytotoxicity against human A549 cells after 72 hrs by MTT assay; type: functional; details: A549, 72 h, read-out: ED50 (the source's name); outline: as §1
[4] = system: DU-145; test: Cytotoxicity against human DU145 cells after 72 hrs by MTT assay; type: functional; details: DU-145, 72 h, read-out: ED50 (the source's name); outline: as §1
[5] = system: SK-BR-3; test: Cytotoxicity against human SKBR3 cells after 72 hrs by MTT assay; type: functional; details: SK-BR-3, 72 h, read-out: ED50 (the source's name); outline: as §1
[6] = system: ZR-75-1; test: Cytotoxicity against human ZR-75-1 cells after 72 hrs by MTT assay; type: functional; details: ZR-75-1, 72 h, read-out: ED50 (the source's name); outline: as §1
[7] = Inhibition of mammary epithelial cells proliferation in Brca1/p53-deficient C57BL/6 and 129/Sv mouse assessed as reduction of mammary gland branching point at 0.1 mg, po qd for 11 days relative to control; type: functional, Epithelial cell; details: in the assay text read “ip qd” for “po qd”
Outline: (§2)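 Three-month-old Brca1/p53-deficient or wild-type mice (C57BL/6 × 129/Sv background) received 0.1 mg i.p. daily for 11 days in DMSO/40% PEG/0.9% NaCl, or vehicle alone. Mammary gland whole mounts were fixed in Carnoy's fixative for 3 h and stained with Carmine alum overnight. Branching points were counted in three random areas totalling about 2 mm2.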

[8] = system: Epithelial cell; test: Inhibition of wild type mammary epithelial cells proliferation in wild type C57BL/6 and 129/Sv mouse assessed as reduction of mammary gland branching point at 0.1 mg, po qd for 11 days relative to control; type: functional; details: in the assay text read “ip qd” for “po qd”; outline: as §2
[9] = Inhibition of mammary epithelial cells proliferation in Brca1/p53-deficient C57BL/6 and 129/Sv mouse assessed as reduction of BrdU positive cells at 0.1 mg, po qd for 11 days relative to control in presence of bromodeoxyuridine treated orally with drinking water last 3 days of treatment; type: functional, Epithelial cell; details: in the assay text read “ip qd” for “po qd”
Outline: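 Three-month-old Brca1f11/f11p53f5&6/f5&6Crec or wild-type mice (mixed C57BL/6 and 129/Sv background) dosed 0.1 mg i.p. daily for 11 days. Dosing solution was 10 µL of a 10 mg/mL DMSO stock with 30 µL 40% PEG and 60 µL 0.9% NaCl; vehicle lacked compound. BrdU given in drinking water over the last 3 days. Glands fixed in 4% paraformaldehyde, paraffin-sectioned, citrate pH 6.0 antigen retrieval, anti-BrdU 1:1000. BrdU-positive cells per duct counted over ≥15 ducts/animal, ≥3 mice/genotype.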

[10] = system: MDA-MB-231; test: Cytotoxicity against human MDA-MB-231 cells after 72 hrs by MTT assay; type: functional; details: MDA-MB-231, 72 h, read-out: ED50 (the source's name); outline: as §1
[11] = system: SK-BR-3; test: Selectivity ratio, ED50 for human KB cells to ED50 for human SKBR3 cells; type: functional
[12] = system: SK-BR-3; test: Selectivity ratio, ED50 for human KBVIN cells to ED50 for human SKBR3 cells; type: functional
[13] = system: A549; test: Selectivity ratio, ED50 for human A549 cells to ED50 for human SKBR3 cells; type: functional
[14] = system: SK-BR-3; test: Selectivity ratio, ED50 for human DU145 cells to ED50 for human SKBR3 cells; type: functional
[15] = system: ZR-75-1; test: Selectivity ratio, ED50 for human ZR-75-1 cells to ED50 for human SKBR3 cells; type: functional
[16] = system: MDA-MB-231; test: Selectivity ratio, ED50 for human MDA-MB-231 cells to ED50 for human SKBR3 cells; type: functional

Compound	EC50 [1] [µg/mL]	EC50 [2] [µg/mL]	EC50 [3] [µg/mL]	EC50 [4] [µg/mL]	EC50 [5] [µg/mL]	EC50 [6] [µg/mL]	inhibition (INH) [7] [%]	inhibition (INH) [8] [%]	inhibition (INH) [9] [%]	EC50 [10] [µg/mL]	Ratio ED50 [11]	Ratio ED50 [12]	Ratio ED50 [13]	Ratio ED50 [14]	Ratio ED50 [15]	Ratio ED50 [16]
CCc1cccc2c(OC)c(-c3occ(C)c3CBr)ccc12	> 10	> 10	> 10	> 10	> 10	4.6 (≈ 12.8 µM)	–	–	–	–	–	–	–	–	–	–
CCc1cccc2c(O)c(-c3occ(C)c3C(=O)O)ccc12	9.1 (≈ 30.7 µM)	7 (≈ 23.6 µM)	–	8.7 (≈ 29.4 µM)	1 (≈ 3.37 µM)	0.3 (≈ 1.01 µM)	70	29	83	–	–	–	–	–	–	–
CCc1cccc2c(OC)c(-c3occ(C)c3CO)ccc12	7.1 (≈ 24 µM)	6.6 (≈ 22.3 µM)	9.6 (≈ 32.4 µM)	7.2 (≈ 24.3 µM)	0.73 (≈ 2.46 µM)	> 10	–	–	–	> 10	9	9	13.2	9	> 13.7	> 13.7
CCc1cccc2c(OC)c(-c3occ(C)c3COC)ccc12	> 10	8.8 (≈ 28.4 µM)	> 10	> 10	> 10	9.7 (≈ 31.3 µM)	–	–	–	–	–	–	–	–	–	–
CCOc1c(-c2occ(C)c2COC(C)=O)ccc2c(CC)cccc12	> 10	5.8 (≈ 16.5 µM)	> 10	> 10	> 10	4.9 (≈ 13.9 µM)	–	–	–	> 10	–	–	–	–	–	–
CCOc1c(-c2occ(C)c2COC)ccc2c(CC)cccc12	> 10	5.9 (≈ 18.2 µM)	> 10	> 10	> 10	> 10	–	–	–	4.9 (≈ 15.1 µM)	–	–	–	–	–	–
CCc1cccc2c(OC)c(-c3occ(C)c3COC(=O)CCN(CC)CC)ccc12	> 10	> 10	> 10	> 10	> 10	1.7 (≈ 4.01 µM)	–	–	–	0.85 (≈ 2.01 µM)	–	–	–	–	–	–
CCc1cccc2c(OC)c(-c3occ(C)c3C(=O)On3nnc4ccccc43)ccc12	> 10	> 10	> 10	> 10	> 10	> 10	–	–	–	> 10	–	–	–	–	–	–
CCc1cccc2c(OC)c(-c3occ(C)c3C(=S)OC)ccc12	4.3 (≈ 12.6 µM)	5.1 (≈ 15 µM)	6.2 (≈ 18.2 µM)	5.7 (≈ 16.7 µM)	6.3 (≈ 18.5 µM)	5.8 (≈ 17 µM)	–	–	–	7.1 (≈ 20.9 µM)	–	–	–	–	–	–
CCOc1c(-c2occ(C)c2C(=O)OC)ccc2c(CC)cccc12	1.8 (≈ 5.32 µM)	1.7 (≈ 5.02 µM)	2.4 (≈ 7.09 µM)	1.9 (≈ 5.61 µM)	1.9 (≈ 5.61 µM)	1.2 (≈ 3.55 µM)	–	–	–	1.1 (≈ 3.25 µM)	–	–	–	–	–	–
CCc1cccc2c(OC)c(-c3occ(C)c3C(=O)NC)ccc12	> 10	> 10	> 10	> 10	> 10	> 10	–	–	–	> 10	–	–	–	–	–	–
CCc1cccc2c(OC)c(-c3occ(C)c3C(=O)OC)ccc12	1.7 (≈ 5.24 µM)	1.3 (≈ 4.01 µM)	1.5 (≈ 4.62 µM)	2.2 (≈ 6.78 µM)	1.2 (≈ 3.7 µM)	1.3 (≈ 4.01 µM)	–	–	–	2.3 (≈ 7.09 µM)	–	–	–	–	–	–
CCOc1c(-c2occ(C)c2C(=O)O)ccc2c(CC)cccc12	> 10	> 10	> 10	> 10	> 10	> 10	–	–	–	> 10	–	–	–	–	–	–
CCOCc1c(C)coc1-c1ccc2c(CC)cccc2c1OC	> 10	> 10	> 10	> 10	> 10	9.1 (≈ 28.1 µM)	–	–	–	–	–	–	–	–	–	–
CCc1cccc2c(OC(C)=O)c(-c3occ(C)c3COC(C)=O)ccc12	> 10	> 10	> 10	> 10	> 10	> 10	–	–	–	> 10	–	–	–	–	–	–
CCc1cccc2c(OC)c(-c3occ(C)c3COC(C)=O)ccc12	> 10	> 10	> 10	> 10	> 10	3.5 (≈ 10.3 µM)	–	–	–	–	–	–	–	–	–	–
CCCOC(=O)c1c(C)coc1-c1ccc2c(CC)cccc2c1OC	> 10	> 10	> 10	> 10	> 10	> 10	–	–	–	> 10	–	–	–	–	–	–
CCc1cccc2c(OC)c(-c3occ(C)c3COCC(F)(F)F)ccc12	6.6 (≈ 17.4 µM)	6 (≈ 15.9 µM)	> 10	5.7 (≈ 15.1 µM)	5.3 (≈ 14 µM)	5.3 (≈ 14 µM)	–	–	–	–	–	–	–	–	–	–
CCOC(=O)c1c(C)coc1-c1ccc2c(CC)cccc2c1OC	2.2 (≈ 6.5 µM)	1.8 (≈ 5.32 µM)	3.8 (≈ 11.2 µM)	2.2 (≈ 6.5 µM)	2.5 (≈ 7.39 µM)	3.9 (≈ 11.5 µM)	–	–	–	4.3 (≈ 12.7 µM)	–	–	–	–	–	–
CCOc1c(-c2occ(C)c2CO)ccc2c(CC)cccc12	> 10	6.4 (≈ 20.6 µM)	> 10	> 10	8.8 (≈ 28.4 µM)	1.4 (≈ 4.51 µM)	–	–	–	1.7 (≈ 5.48 µM)	–	–	–	–	–	–
